Data taken from ChEMBL document CHEMBL1144104, “Antimicrobial and antitumor activities of mycosporulone” (J Nat Prod, 1999).
Converted amounts (≈) assume the structure as drawn.

Legend:
PC-3 = assay: Cytotoxicity against human PC-3 cells after 5 days by MTT assay; type: functional; conditions: PC-3, 120 h, read-out: LD50 (the source's name)
Outline: (§1)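 Inhibition of tumour cells (human MDA-MB 231 clonogenic cells, human prostatic adenocarcinoma PC3 and murine leukemia L-1210) was read by Mossmann-derived MTT colorimetric method. Taxol and doxorubicin were run as references.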

L1210 = assay: Cytotoxicity against mouse L1210 cells after 5 days by MTT assay; type: functional; conditions: L1210, 120 h, read-out: LD50 (the source's name); outline: as §1
MDA-MB-231 = assay: Cytotoxicity against human MDA-MB-231 cells after 5 days by MTT assay; type: functional; conditions: MDA-MB-231, 120 h, read-out: LD50 (the source's name); outline: as §1
Nakaseomyces glabratus = assay: Antifungal activity against Candida glabrata after 24 to 72 hrs by disk diffusion method; type: functional
Outline: (§2)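 Yeasts grown on yeast extract 10 g, peptone 20 g and glucose 15 g per litre, pH 6.0, solidified with 1.5% agar and autoclaved 120 °C for 20 min. Cellulose-disk diffusion assay, with inhibition zone diameters recorded after 24-72 h of incubation, depending on the strain.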

Cryptococcus neoformans = assay: Antifungal activity against Cryptococcus neoformans 1 after 24 to 72 hrs by disk diffusion method; type: functional; outline: as §2
Candida tropicalis = assay: Antifungal activity against amphotericin-resistant Candida tropicalis after 24 to 72 hrs by disk diffusion method; type: functional; outline: as §2
Staphylococcus aureus [1] = assay: Antibacterial activity against penicillin-resistant Staphylococcus aureus after 24 to 72 hrs by disk diffusion method; type: functional
Outline: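 Cellulose-disk agar diffusion; growth medium includes soya phytone 5 g and NaCl 5 g per litre distilled water, pH 7.2, with 1.5% agar, autoclaved 120 °C for 20 min. Inhibition zone diameters read after 24-72 h of incubation, depending on the target organism.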

Enterococcus faecalis = assay: Antibacterial activity against Streptococcus faecalis after 24 to 72 hrs by disk diffusion method; type: functional
Outline: (§3)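 Paper-disk diffusion on agar plates. Cellulose disks carry crude EtOAc extract of the fungal culture filtrate; the extract is dried, then redissolved in 3 mL EtOAc. Inhibition zone diameters are read after 24-72 h of incubation, with the time depending on the target organism.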

Pseudomonas aeruginosa = assay: Antibacterial activity against Pseudomonas aeruginosa after 24 to 72 hrs by disk diffusion method; type: functional; outline: as §3
Staphylococcus aureus [2] = assay: Antibacterial activity against Staphylococcus aureus after 24 to 72 hrs by disk diffusion method; type: functional; outline: as §3
Escherichia coli = assay: Antibacterial activity against Escherichia coli after 24 to 72 hrs by disk diffusion method; type: functional; outline: as §3
[3] = Cytotoxicity against human MRC5 cells after 5 days by MTT assay; type: cell-based; conditions: read-out: LD50
Outline: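 Human lung fibroblast MRC5 (nontumor) line in 96-well plates; modified Mossmann MTT colorimetric micromethod; compound tested up to a maximal concentration of 100 µg/mL.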

Compound	CC50 (PC-3)	CC50 (L1210)	CC50 (MDA-MB-231)	MIC (Nakaseomyces glabratus)	MIC (Cryptococcus neoformans)	MIC (Candida tropicalis)	MIC (Staphylococcus aureus [1])	MIC (Enterococcus faecalis)	MIC (Pseudomonas aeruginosa)	MIC (Staphylococcus aureus [2])	MIC (Escherichia coli)	CC50 at 120 h [3]
COc1cccc2c1C(=O)c1c(O)c3c(c(O)c1C2=O)C[C@@](O)(C(=O)CO)C[C@@H]3O[C@H]1C[C@H](N)[C@H](O)[C@H](C)O1 [DOXORUBICIN]	0.19 mg/L (≈ 0.35 µM)	0.02 mg/L (≈ 0.0368 µM)	0.09 mg/L (≈ 0.166 µM)	–	–	–	–	–	–	–	–	–
C[C@@H]1[C@H](O)[C@@H](C)/C=C/C=C/C=C/C=C/C=C/C=C/C=C/[C@H](O[C@@H]2O[C@H](C)[C@@H](O)[C@H](N)[C@@H]2O)C[C@@H]2O[C@](O)(C[C@@H](O)C[C@@H](O)[C@H](O)CC[C@@H](O)C[C@@H](O)CC(=O)O[C@H]1C)C[C@H](O)[C@H]2C(=O)O [AMPHOTERICIN B]	–	–	–	140 mg/L (≈ 152 µM)	140 mg/L (≈ 152 µM)	> 560 mg/L	–	–	–	–	–	–
NC[C@H]1O[C@H](O[C@H]2[C@H](O)[C@@H](O[C@H]3O[C@H](CO)[C@@H](O)[C@H](N)[C@H]3O)[C@H](N)C[C@@H]2N)[C@H](O)[C@@H](O)[C@@H]1O [KANAMYCIN]	–	–	–	–	–	–	14 mg/L (≈ 28.9 µM)	560 mg/L (≈ 1160 µM)	140 mg/L (≈ 289 µM)	140 mg/L (≈ 289 µM)	28 mg/L (≈ 57.8 µM)	–
CC(=O)N1CCN(c2ccc(OCC3COC(Cn4ccnc4)(c4ccc(Cl)cc4Cl)O3)cc2)CC1 (configuration not stated) [KETOCONAZOLE]	–	–	–	14 mg/L (≈ 26.3 µM)	56 mg/L (≈ 105 µM)	140 mg/L (≈ 263 µM)	–	–	–	–	–	–
C=C1OC(=O)[C@]2(C1=O)[C@H](C)C=CC(=O)[C@H]2O [MYCOSPORULONE]	2.6 mg/L (≈ 11.7 µM)	0.3 mg/L (≈ 1.35 µM)	7.7 mg/L (≈ 34.7 µM)	420 mg/L (≈ 1890 µM)	280 mg/L (≈ 1260 µM)	14 mg/L (≈ 63 µM)	14 mg/L (≈ 63 µM)	280 mg/L (≈ 1260 µM)	14 mg/L (≈ 63 µM)	420 mg/L (≈ 1890 µM)	14 mg/L (≈ 63 µM)	> 100 mg/L
CN[C@@H]1[C@H](O[C@H]2[C@H](O[C@H]3[C@H](O)[C@@H](O)[C@H](N=C(N)N)[C@@H](O)[C@@H]3N=C(N)N)O[C@@H](C)[C@]2(O)C=O)O[C@@H](CO)[C@H](O)[C@H]1O [STREPTOMYCIN]	–	–	–	–	–	–	14 mg/L (≈ 24.1 µM)	420 mg/L (≈ 722 µM)	140 mg/L (≈ 241 µM)	420 mg/L (≈ 722 µM)	28 mg/L (≈ 48.1 µM)	–
CC(=O)O[C@H]1C(=O)[C@@]2(C)[C@H]([C@H](OC(=O)c3ccccc3)[C@]3(O)C[C@H](OC(=O)[C@H](O)[C@@H](NC(=O)c4ccccc4)c4ccccc4)C(C)=C1C3(C)C)[C@]1(OC(C)=O)CO[C@@H]1C[C@@H]2O [PACLITAXEL]	0.0027 mg/L (≈ 0.00316 µM)	0.014 mg/L (≈ 0.0164 µM)	0.003 mg/L (≈ 0.00351 µM)	–	–	–	–	–	–	–	–	–
NYSTATIN	–	–	–	28 mg/L	14 mg/L	14 mg/L	–	–	–	–	–	–
CC1(C)S[C@@H]2[C@H](NC(=O)Cc3ccccc3)C(=O)N2[C@H]1C(=O)O [PENICILLIN G]	–	–	–	–	–	–	560 mg/L (≈ 1670 µM)	14 mg/L (≈ 41.9 µM)	560 mg/L (≈ 1670 µM)	14 mg/L (≈ 41.9 µM)	560 mg/L (≈ 1670 µM)	–
